Results from ChEMBL document CHEMBL1124353, “(R)- and (S)-5,6,7,8-tetrahydro-1-hydroxy-N,N-dipropyl-9H-benzocyclohepten- 8-ylamine. Stereoselective interactions with 5-HT1A receptors in the brain” (J Med Chem, 1989).

Key:
Rattus norvegicus [1] = test: In vivo accumulation 5-HTP in striatum of rat brain at 3.2 umol/Kg; format: functional
Procedure, shortened: (§1)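 Nonreserpinised male Sprague–Dawley rats (180–220 g) given drug as hydrochloride sc in saline, 30 min before aromatic L-amino acid decarboxylase inhibitor NSD 1015; killed 30 min after NSD 1015. Striatum and limbic system (rhinal fissure landmark) dissected. 5-HTP or DOPA measured by ion-pair reversed-phase HPLC with electrochemical detection, ng/g; means ± SEM, n = 3–7 per dose group, Dunnett's test vs control.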

[2] = target: T1, 5-hydroxytryptamine receptor 1A (Rattus norvegicus, UniProt P19327); test: Affinity for 5-hydroxytryptamine 1A receptor site
T1 sequence (P19327 whole entry): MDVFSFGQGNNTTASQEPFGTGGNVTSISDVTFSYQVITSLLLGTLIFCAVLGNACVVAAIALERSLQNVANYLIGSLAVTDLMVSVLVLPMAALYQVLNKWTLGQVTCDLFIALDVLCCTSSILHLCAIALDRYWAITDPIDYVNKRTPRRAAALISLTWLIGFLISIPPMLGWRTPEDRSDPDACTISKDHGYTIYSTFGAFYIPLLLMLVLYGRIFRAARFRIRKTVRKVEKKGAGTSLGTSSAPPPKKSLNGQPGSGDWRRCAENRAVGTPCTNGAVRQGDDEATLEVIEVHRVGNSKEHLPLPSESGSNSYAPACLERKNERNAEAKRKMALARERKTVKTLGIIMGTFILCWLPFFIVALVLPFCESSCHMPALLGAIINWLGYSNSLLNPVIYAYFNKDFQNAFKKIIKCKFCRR
Procedure, shortened: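 Rat (male Sprague–Dawley) cortex plus hippocampus homogenised in 50 mM Tris-HCl with 4.0 mM CaCl2 and 5.7 mM ascorbate, pH 7.5, washed, pooled (≥6 rats), pargyline 10 μM pretreated. Incubated at 37 °C for 10 min with 2 nM [3H]-8-OH-DPAT and 1–300 nM competitor. Filtered, scintillation counted; 10 μM 5-HT defines nonspecific binding. Ki from nonlinear least-squares using Kd 1.4 nM.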

Rattus norvegicus [3] = test: In vivo accumulation 5-HTP in striatum of rat brain striatum at 32 umol/kg reserpine pretreatment; format: functional
Procedure, shortened: (§2)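 Male Sprague–Dawley rats pretreated with reserpine (8 μmol/kg, 4 h before), then given drug sc as hydrochloride in saline 30 min before NSD 1015 decarboxylase inhibition; killed 30 min later. Striatal and limbic 5-HTP or DOPA determined by ion-pair reversed-phase HPLC with electrochemical detection, ng/g; means ± SEM, n = 3–7; Dunnett's test vs reserpinised controls.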

Rattus norvegicus [4] = test: In vivo accumulation of 5-HTP in limbic of rat brain for following at 32 umol/kg reserpine pretreatment; format: functional; procedure, shortened: as §2
Rattus norvegicus [5] = test: In vivo accumulations of dopamine in limbic of rat brain at 10 umol/Kg; format: functional; procedure, shortened: as §1
Rattus norvegicus [6] = test: In vivo accumulations of dopamine in limbic of rat brain for at 3.2 umol/Kg; format: functional; procedure, shortened: as §1
Rattus norvegicus [7] = test: In vivo accumulation of dopamine in striatum of rat brain at 3.2 umol/Kg; format: functional; procedure, shortened: as §1
Rattus norvegicus [8] = test: In vivo accumulation 5-HTP in striatum of rat brain at 10 umol/Kg; format: functional; procedure, shortened: as §1
Rattus norvegicus [9] = test: In vivo accumulation of 5-HTP in limbic of rat brain at 3.2 umol/Kg; format: functional; procedure, shortened: as §1
Rattus norvegicus [10] = test: In vivo accumulation of 5-HTP in limbic of rat brain for following at 10 umol/Kg; format: functional; procedure, shortened: as §1
Rattus norvegicus [11] = test: In vivo accumulation of dopamine in striatum of rat brain at 32 umol/kg with reserpine pretreatment; format: functional; procedure, shortened: as §2
Rattus norvegicus [12] = test: In vivo accumulation of dopamine in striatum of rat brain at 10 umol/Kg; format: functional; procedure, shortened: as §1
Rattus norvegicus [13] = test: In vivo accumulation 5-HTP in striatum of rat brain striatum at 32 umol/Kg; format: functional; procedure, shortened: as §1
Rattus norvegicus [14] = test: In vivo accumulation of dopamine in striatum of rat brain at 32 umol/Kg; format: functional; procedure, shortened: as §1
Rattus norvegicus [15] = test: In vivo accumulations of dopamine in limbic of rat brain at 32 umol/Kg; format: functional; procedure, shortened: as §1
Rattus norvegicus [16] = test: In vivo accumulation of 5-HTP in limbic of rat brain for following at 32 umol/Kg; format: functional; procedure, shortened: as §1

| Compound | Dose (Rattus norvegicus [1]) [µM/kg] | Ki [2] [nM] | Dose (Rattus norvegicus [3]) [µM/kg] | Dose (Rattus norvegicus [4]) [µM/kg] | Dose (Rattus norvegicus [5]) [µM/kg] | Dose (Rattus norvegicus [6]) [µM/kg] | Dose (Rattus norvegicus [7]) [µM/kg] | Dose (Rattus norvegicus [8]) [µM/kg] | Dose (Rattus norvegicus [9]) [µM/kg] | Dose (Rattus norvegicus [10]) [µM/kg] | Dose (Rattus norvegicus [11]) [µM/kg] | Dose (Rattus norvegicus [12]) [µM/kg] | Dose (Rattus norvegicus [13]) [µM/kg] | Dose (Rattus norvegicus [14]) [µM/kg] | Dose (Rattus norvegicus [15]) [µM/kg] | Dose (Rattus norvegicus [16]) [µM/kg] |
| --- | --- | --- | --- | --- | --- | --- | --- | --- | --- | --- | --- | --- | --- | --- | --- | --- |
| CCCN(CCC)[C@H]1CCCc2cccc(O)c2C1 | 110 | > 300 | 74 | 154 | 381 | 331 | 1003 | 98 | 194 | 170 | 1934 | 830 | – | – | – | – |
| CCCN(CCC)[C@@H]1CCCc2cccc(O)c2C1 | – | 29.7 | – | – | 314 | 408 | 1068 | 60 | 132 | 122 | – | 919 | 54 | 1035 | 437 | 76 |
